Usually IC50 stands for the concentration that gives 50% inhibition.

In data set [1] the test system is Plasmodium falciparum. The experiment in a line: Antimicrobial activity against Plasmodium falciparum 3D7 assessed as stage 4 gametocytes per 1000 RBCs at 100 uM after 2 days by Giemsa staining relative to control. Format: functional. In a few lines: (§1)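 3D7 cultures holding asexual parasites and gametocytes, gametocytogenesis induced per Ifediba and Vanderberg. Inhibitor at 100 µM or DMSO carrier for 24 h in a sealed chamber (90% N2, 5% CO2, 5% O2) at 37°C. Fed daily with RPMI 1640, hypoxanthine (10 mg liter−1) and 10% human serum. Gametocytes per 1,000 RBCs counted and staged on Giemsa smears 2 days after treatment.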

For data set [2], the system named is Plasmodium falciparum. The experiment in a line: Antimicrobial activity against asexual stage of Plasmodium falciparum 3D7 assessed as reduction in parasite count at 100 uM after 24 hrs by Giemsa staining. It is filed as functional, organism-based. Put shortly: (§2)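 3D7 cultures containing asexual stages and gametocytes incubated 24 h with inhibitor at 100 µM or DMSO carrier, at 37°C in a sealed chamber (90% N2, 5% CO2, 5% O2), fed with RPMI 1640, hypoxanthine and 10% human serum. Asexual parasites and gametocytes assessed on Giemsa-stained smears.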

Data set [3] concerns Plasmodium falciparum. The experiment in a line: Antimicrobial activity against Plasmodium falciparum 3D7 assessed as stage 3 gametocyte per 1000 RBCs at 100 uM after 5 days by Giemsa staining relative to control. It is filed as functional. In a few lines:
(§3)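 Gametocyte cultures of strain 3D7, 8 days after setup, exposed 24 h to inhibitor at 100 µM or an equal amount of DMSO. Kept at 37°C under 90% N2/5% CO2/5% O2 and fed daily with RPMI 1640, hypoxanthine and 10% human serum. Gametocytes per 1,000 RBCs scored by stage (II–V) on Giemsa-stained smears.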

Data set [4] deals with Plasmodium falciparum. Description: Antimicrobial activity against Plasmodium falciparum 3D7 assessed as stage 4 gametocyte per 1000 RBCs at 100 uM after 5 days by Giemsa staining relative to control. It is filed as functional. Put shortly: as §3
In data set [5] the test system is Plasmodium falciparum. Description: Antimicrobial activity against Plasmodium falciparum 3D7 assessed as stage 2 gametocytes per 1000 RBCs at 100 uM after 2 days by Giemsa staining relative to control. It is filed as functional. Put shortly: as §1
The subject of data set [6] is Plasmodium falciparum. The experiment in a line: Antimicrobial activity against Plasmodium falciparum 3D7 assessed as stage 5 gametocyte per 1000 RBCs at 100 uM after 5 days by Giemsa staining relative to control. It is filed as functional. Put shortly: as §3
Data set [7] deals with Plasmodium falciparum. Description: Antimicrobial activity against Plasmodium falciparum 3D7 assessed as stage 3 gametocytes per 1000 RBCs at 100 uM after 2 days by Giemsa staining relative to control. Format: functional. In a few lines: as §1
A short description of data set [8]: Cytotoxicity against human A549 cells assessed as viable cells at 1 uM by MTS assay in presence of 10% fetal calf serum. It is filed as cell-based. Particulars: read-out: Activity. In a few lines: (§4)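 NIH-3T3 mouse fibroblasts or A549 human lung epithelial cells (1 × 104 to 5 × 10^4 per well) in DMEM with 10% FCS. Viability read by MTS tetrazolium reduction as absorbance.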
A general note: Tetrazolium dyes change colour on reduction, which living cells bring about.

Data set [9] can be described thus: Cytotoxicity against mouse 3T3 cells assessed as viable cells at 1 uM by MTS assay in presence of 10% fetal calf serum. It is filed as cell-based. The settings on record: 3T3 cells (NIH3T3), read-out: Activity. Put shortly:
as §4

The subject of data set [10] is Plasmodium falciparum. The experiment in a line: Antimicrobial activity against gametocyte stage of Plasmodium falciparum 3D7 assessed as reduction in parasite count at 1 uM after 24 hrs by Giemsa staining. Also on record: scale not given: the % may be the effect or the level left. Format: functional. Put shortly: (§5)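 Mixed asexual/gametocyte 3D7 cultures (mainly stage II–III gametocytes) exposed 24 h to serial dilutions (10 nM to 1 µM) or DMSO carrier at 37°C under low-oxygen gas. Asexual parasites and gametocytes counted on Giemsa smears and expressed as percent of DMSO control. IC50 calculated from the 24-h time point.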

In data set [11] the test system is Plasmodium falciparum. The experiment in a line: Antimicrobial activity against gametocyte stage of Plasmodium falciparum 3D7 assessed as reduction in parasite count at 100 nM after 24 hrs by Giemsa staining. More on the design: scale not given: the % may be the effect or the level left. Format: functional. Put shortly:
as §5

Data set [12] concerns Plasmodium falciparum. Description: Antimicrobial activity against asexual stage of Plasmodium falciparum 3D7 assessed as reduction in parasite count at 100 nM after 24 hrs by Giemsa staining. It is filed as functional. More on the design: scale not given: the % may be the effect or the level left. Put shortly:
as §5

Data set [13] relates to Plasmodium falciparum. The experiment in a line: Antimicrobial activity against asexual stage of Plasmodium falciparum 3D7 assessed as reduction in parasite count at 1uM after 24 hrs by Giemsa staining. It is filed as functional. Also on record: scale not given: the % may be the effect or the level left. Put shortly: as §5
Data set [14] relates to Plasmodium falciparum. The experiment in a line: Antimicrobial activity against gametocyte stage of Plasmodium falciparum 3D7 after 24 hrs. Particulars: 3D7, 24 h. It is filed as functional, organism-based. Put shortly: as §5
Data set [15] deals with Plasmodium falciparum. Description: Antimicrobial activity against asexual stage of Plasmodium falciparum 3D7 after 24 hrs. Particulars: 3D7, 24 h. It is filed as functional, organism-based. In a few lines:
as §5

The subject of data set [16] is Plasmodium falciparum. Description: Antimicrobial activity against Plasmodium falciparum 3D7 assessed as gametocytes per 1000 RBCs at 100 uM after 2 days by Giemsa staining relative to control. It is filed as functional. Put shortly:
as §1

In data set [17] the test system is Plasmodium falciparum. The experiment in a line: Antimicrobial activity against asexual stage of Plasmodium falciparum 3D7 at 100 uM after 24 hrs by Giemsa staining. Format: functional, organism-based. In a few lines: as §2
For data set [18], the system named is Plasmodium falciparum. Description: Antimicrobial activity against gametocyte stage of Plasmodium falciparum 3D7 at 100 uM after 24 hrs by Giemsa staining. Format: functional, organism-based. In a few lines:
as §2

Each structure is given as a SMILES string. Active and inactive are the calls of the source. The rule behind the calls is not given here.

Regarding `CCOC(=O)[C@H]1O[C@@H]1C(=O)N[C@@H](CC(C)C)C(=O)NCCC(C)C` [ALOXISTATIN], the Activity in [1] stood at 10%; in data set [3] it was 22%; in data set [4], 68%; in data set [5] it was 72%; in data set [6], 10%; in data set [7] it was 18%. The outcome in data set [2] was Active.
As for `CC[C@H](C)[C@H](NC(=O)[C@H]([C@@H](C)CC)N(C)C(C)=O)C(=O)N[C@H](C(=O)N[C@@H](CC(C)C)C(=O)[C@@]1(C)CO1)[C@@H](C)O` [EPOXOMYCIN], the viability at 1 µM in data set [8] and in data set [9] was 80% each time. Besides, the Activity is recorded as 77% in data set [10], 77% in [11], 86% in data set [12] and 86% in data set [13]. Also, the half-inhibitory concentration (IC50) in data set [14] came out at 54 nM; in [15], 41 nM.
Turning to `Cc1ccc(S(=O)(=O)N[C@@H](Cc2ccccc2)C(=O)CCl)cc1` [TPCK], the Activity in data set [16] turned out to be 21%. Also, the result in data set [17] and in data set [18] was inactive.

These data come from ChEMBL document CHEMBL1649235, “The proteasome inhibitor epoxomicin has potent Plasmodium falciparum gametocytocidal activity” (Antimicrob Agents Chemother, 2009).
